ChEMBL document CHEMBL2062438, “Probing the structural requirements for vitamin D3 inhibition of the hedgehog signaling pathway” (Bioorg Med Chem Lett, 2012)

Assays:
HT-29 [1] = assay: Down-regulation of Gli1 mRNA expression in human HT-29 cells at 10 uM after 24 hrs by RT-PCR analysis relative to DMSO-treated control; format: functional
HT-29 [2] = assay: Growth inhibition of human HT-29 cells overexpressing VDR gene after 72 hrs by MTS assay; format: functional; conditions: HT-29, 72 h
How it was run: (§1)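 Cells seeded at 3000/well, incubated overnight at 37 °C in 5% CO2, then treated in triplicate at varying concentrations in 1% DMSO final for 72 h. Viable cells read by MTS. GI50 given as mean ± SEM of at least two separate experiments.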

HT-29 [3] = assay: Upregulation of CYP24A1 mRNA expression in human HT-29 cells at 10 uM after 24 hrs by RT-PCR analysis relative to DMSO-treated control; format: functional
Vitamin D3 receptor [4] = molecular target: T1, Vitamin D3 receptor (Homo sapiens, UniProt P11473); assay: Binding affinity to full length human VDR expressed in mouse C3H10T1/2 cells assessed as upregulation of CYP24A1 mRNA expression at 5 uM after 24 hrs by RT-PCR analysis relative to control; format: ADME, cell-based; conditions: c3h 10t1/2, 24 h
T1 sequence (P11473 whole entry): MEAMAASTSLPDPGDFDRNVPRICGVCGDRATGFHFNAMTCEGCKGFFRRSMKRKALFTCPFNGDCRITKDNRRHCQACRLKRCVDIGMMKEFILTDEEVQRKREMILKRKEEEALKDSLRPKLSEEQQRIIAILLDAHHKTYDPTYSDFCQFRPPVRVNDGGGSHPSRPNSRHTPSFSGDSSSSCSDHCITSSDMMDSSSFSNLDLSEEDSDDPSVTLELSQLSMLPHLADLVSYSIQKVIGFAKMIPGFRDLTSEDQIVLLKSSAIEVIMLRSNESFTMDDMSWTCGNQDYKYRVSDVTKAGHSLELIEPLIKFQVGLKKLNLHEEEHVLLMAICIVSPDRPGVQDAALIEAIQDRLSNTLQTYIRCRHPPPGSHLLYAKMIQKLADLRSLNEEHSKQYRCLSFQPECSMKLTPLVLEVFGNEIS
How it was run: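 Mouse C3H10T1/2 cells treated with analogue at 5 µM for 24 h. Cyp24A1 mRNA was measured and expressed relative to DMSO control, which was set to 1.0.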

[5] = Down-regulation of Gli1 mRNA expression in human U87MG cells at 10 uM after 24 hrs by RT-PCR analysis relative to DMSO-treated control; format: functional, cell-based; conditions: U-87MG ATCC
[6] = Upregulation of CYP24A1 mRNA expression in human U87MG cells at 10 uM after 24 hrs by RT-PCR analysis relative to DMSO-treated control; format: functional, cell-based; conditions: U-87MG ATCC
[7] = molecular target: Protein smoothened (Homo sapiens) (UniProt Q99835); assay: Inhibition of SMO expressed in mouse C3H10T1/2 cells assessed as down-regulation of Gli1 mRNA expression at 5 uM after 24 hrs by RT-PCR analysis relative to oxysterol; format: cell-based; parameters: scale not given: the % may be the effect or the level left; conditions: C3H 10T1/2
How it was run: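 Hh-dependent C3H10T1/2 cells, with the pathway activated by oxysterol, co-treated with analogue at 5 µM for 24 h. Endogenous Gli1 mRNA is reported as % of the oxysterol control, set at 100%.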

[8] = Growth inhibition of human U87MG cells after 72 hrs by MTS assay; format: functional, U-87MG ATCC; conditions: U-87 MG; how it was run: as §1
Vitamin D3 receptor [9] = molecular target: T1, Vitamin D3 receptor; assay: Binding affinity to full length human VDR by fluorescence polarization-based competitive assay; format: ADME
How it was run: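 Competitive fluorescence polarization binding using full-length human VDR and a tight-binding fluorescent VDR ligand; analogues tested at 50 and 100 µM.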

U-87 MG = assay: Ratio of CYP24A1 mRNA upregulation in human […] cells to upregulation of CYP24A1 mRNA in human U87MG cells; format: functional, U-87MG ATCC

Sequence of Protein smoothened (Homo sapiens) (Q99835 whole entry): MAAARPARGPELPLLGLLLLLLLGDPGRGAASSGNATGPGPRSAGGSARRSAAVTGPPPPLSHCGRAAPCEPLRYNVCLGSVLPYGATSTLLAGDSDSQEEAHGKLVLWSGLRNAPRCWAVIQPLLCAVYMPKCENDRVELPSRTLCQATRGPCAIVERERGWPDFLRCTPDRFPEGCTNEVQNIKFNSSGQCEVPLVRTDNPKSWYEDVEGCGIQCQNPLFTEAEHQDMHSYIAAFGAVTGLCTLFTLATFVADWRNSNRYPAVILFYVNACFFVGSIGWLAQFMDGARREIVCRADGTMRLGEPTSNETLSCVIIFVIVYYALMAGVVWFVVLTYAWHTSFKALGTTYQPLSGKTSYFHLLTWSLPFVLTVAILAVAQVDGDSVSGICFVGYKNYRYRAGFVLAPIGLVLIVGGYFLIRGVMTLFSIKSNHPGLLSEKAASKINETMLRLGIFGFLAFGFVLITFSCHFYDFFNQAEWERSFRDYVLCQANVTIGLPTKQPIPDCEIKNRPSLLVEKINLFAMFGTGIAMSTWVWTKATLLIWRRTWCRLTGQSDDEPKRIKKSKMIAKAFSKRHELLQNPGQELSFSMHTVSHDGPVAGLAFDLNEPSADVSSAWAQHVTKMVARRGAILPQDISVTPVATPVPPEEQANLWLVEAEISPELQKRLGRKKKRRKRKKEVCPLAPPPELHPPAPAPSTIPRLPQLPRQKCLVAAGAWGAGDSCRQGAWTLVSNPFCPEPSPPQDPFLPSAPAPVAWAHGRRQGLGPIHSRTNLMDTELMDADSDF

## C=C1CC[C@H](O)C/C1=C\C=C1/CCC[C@]2(C)[C@@H]([C@H](C)CCCC(C)C)CC[C@@H]12
HT-29 [1]
  fold change (FC): 1.2
HT-29 [2]
  GI50: > 100 µM
HT-29 [3]
  fold change (FC): 27.5
Vitamin D3 receptor [4]
  Activity: 43.5
[5]
  fold change (FC): 1.1
[6]
  fold change (FC): 33.8
[7]
  Activity: 69.7%
[8]
  GI50: 46 µM
Vitamin D3 receptor [9]
  Activity: > 100 µM

## C=C1CC[C@H](O)C/C1=C/CO
HT-29 [1]
  fold change (FC): 0.9
HT-29 [2]
  GI50: > 100 µM
HT-29 [3]
  fold change (FC): 0.7
Vitamin D3 receptor [4]
  Activity: 2
[5]
  fold change (FC): 0.9
[6]
  fold change (FC): 0.6
[7]
  Activity: 80.9%
[8]
  GI50: > 100 µM
Vitamin D3 receptor [9]
  Activity: > 100 µM

## C[C@H](CO)[C@H]1CC[C@H]2[C@@H](O)CCC[C@]12C
HT-29 [1]
  fold change (FC): 1.2
HT-29 [2]
  GI50: > 100 µM
HT-29 [3]
  fold change (FC): 1
Vitamin D3 receptor [4]
  Activity: 4.1
[5]
  fold change (FC): 1
[6]
  fold change (FC): 0.7
[7]
  Activity: 87.6%
[8]
  GI50: > 100 µM
Vitamin D3 receptor [9]
  Activity: > 100 µM

## C=C1CC[C@H](O)C/C1=C/C=C1\CCC[C@]2(C)[C@@H]([C@H](C)CCCC(C)C)CC[C@@H]12 [CHOLECALCIFEROL]
U-87 MG
  Ratio: 10000
HT-29 [1]
  fold change (FC): 1.3
HT-29 [2]
  GI50: 68.5 µM
HT-29 [3]
  fold change (FC): 14697
Vitamin D3 receptor [4]
  Activity: 8340
[5]
  fold change (FC): 0.7
[6]
  fold change (FC): 12.2
[8]
  GI50: 23.2 µM
Vitamin D3 receptor [9]
  Activity: > 100 µM

## C=C1CC[C@H](O)C/C1=C/C=C1\CCC[C@]2(C)[C@@H]([C@H](C)CO)CC[C@@H]12
HT-29 [1]
  fold change (FC): 2.7
HT-29 [2]
  GI50: > 100 µM
HT-29 [3]
  fold change (FC): 69.1
Vitamin D3 receptor [4]
  Activity: 1350
[5]
  fold change (FC): 1
[6]
  fold change (FC): 4.8
[7]
  Activity: 80%
[8]
  GI50: > 100 µM
Vitamin D3 receptor [9]
  Activity: > 100 µM

## C=C1CCC=C/C1=C/C=C1\CCC[C@]2(C)[C@@H]([C@H](C)CCCC(C)C)CC[C@@H]12
HT-29 [1]
  fold change (FC): 1.8
HT-29 [2]
  GI50: > 100 µM
HT-29 [3]
  fold change (FC): 1.9
Vitamin D3 receptor [4]
  Activity: 3
[5]
  fold change (FC): 1
[6]
  fold change (FC): 0.9
[7]
  Activity: 79.4%
[8]
  GI50: 48.5 µM
Vitamin D3 receptor [9]
  Activity: > 100 µM

## C=C1CC[C@H](O)C/C1=C/C(O)C1(O)CCC[C@]2(C)[C@@H]([C@H](C)CCCC(C)C)CC[C@@H]12 (some centres not stated)
HT-29 [1]
  fold change (FC): 0.9
HT-29 [2]
  GI50: > 100 µM
HT-29 [3]
  fold change (FC): 1.2
Vitamin D3 receptor [4]
  Activity: 6.7
[5]
  fold change (FC): 1.1
[6]
  fold change (FC): 0.5
[7]
  Activity: 144%
[8]
  GI50: 25.9 µM
Vitamin D3 receptor [9]
  Activity: > 100 µM

## CC(C)CCC[C@@H](C)[C@H]1CC[C@H]2C(=O)CCC[C@]12C
HT-29 [1]
  fold change (FC): 1.1
HT-29 [2]
  GI50: > 100 µM
HT-29 [3]
  fold change (FC): 1
Vitamin D3 receptor [4]
  Activity: 3
[5]
  fold change (FC): 0.9
[6]
  fold change (FC): 0.5
[7]
  Activity: 66.1%
[8]
  GI50: 12.1 µM
Vitamin D3 receptor [9]
  Activity: > 100 µM

## CC(C)CCC[C@@H](C)[C@H]1CC[C@H]2C(CCC3C[C@@H](O)CCC3C)CCC[C@]12C (some centres not stated)
HT-29 [1]
  fold change (FC): 1.4
HT-29 [2]
  GI50: > 100 µM
HT-29 [3]
  fold change (FC): 1.4
Vitamin D3 receptor [4]
  Activity: 1.5
[5]
  fold change (FC): 0.8
[6]
  fold change (FC): 0.8
[7]
  Activity: 82.1%
[8]
  GI50: > 100 µM
Vitamin D3 receptor [9]
  Activity: > 100 µM

## CC(C)[C@@H](C)/C=C/[C@@H](C)[C@H]1CC[C@H]2[C@@H](O)CCC[C@]12C
HT-29 [1]
  fold change (FC): 0.9
HT-29 [2]
  GI50: 49.7 µM
HT-29 [3]
  fold change (FC): 0.7
Vitamin D3 receptor [4]
  Activity: 2.3
[5]
  fold change (FC): 0.8
[6]
  fold change (FC): 0.3
[7]
  Activity: 32.1%
[8]
  GI50: 19 µM
Vitamin D3 receptor [9]
  Activity: > 100 µM

## C=C1CC[C@H](O)C/C1=C/C=C1\CCC[C@]2(C)[C@@H]([C@H](C)/C=C/[C@H](C)C(C)C)CC[C@@H]12 [ERGOCALCIFEROL]
U-87 MG
  Ratio: 25
HT-29 [1]
  fold change (FC): 1.1
HT-29 [2]
  GI50: > 100 µM
HT-29 [3]
  fold change (FC): 10902
Vitamin D3 receptor [4]
  Activity: 2410
[5]
  fold change (FC): 0.9
[6]
  fold change (FC): 49.6
[7]
  Activity: 28.1%
[8]
  GI50: 33.7 µM
Vitamin D3 receptor [9]
  Activity: > 100 µM

## C=C1CC[C@H](O)C/C1=C\C=C1/CCC[C@]2(C)[C@@H]([C@H](C)CO)CC[C@@H]12
HT-29 [1]
  fold change (FC): 1.3
HT-29 [2]
  GI50: > 100 µM
HT-29 [3]
  fold change (FC): 3.3
Vitamin D3 receptor [4]
  Activity: 12.5
[5]
  fold change (FC): 0.8
[6]
  fold change (FC): 0.8
[7]
  Activity: 66.7%
[8]
  GI50: 88.8 µM
Vitamin D3 receptor [9]
  Activity: > 100 µM

## CC(C)CCC[C@@H](C)[C@H]1CCC2=CCCC[C@@]21C
HT-29 [1]
  fold change (FC): 1.1
HT-29 [2]
  GI50: > 100 µM
HT-29 [3]
  fold change (FC): 1.1
Vitamin D3 receptor [4]
  Activity: 2.3
[5]
  fold change (FC): 1
[6]
  fold change (FC): 0.5
[7]
  Activity: 111%
[8]
  GI50: > 100 µM
Vitamin D3 receptor [9]
  Activity: > 100 µM

## CC(C)CCC[C@@H](C)[C@H]1CC[C@H]2[C@@H](O)CCC[C@]12C
HT-29 [1]
  fold change (FC): 1.1
HT-29 [2]
  GI50: 66.5 µM
HT-29 [3]
  fold change (FC): 1.1
Vitamin D3 receptor [4]
  Activity: 3.6
[5]
  fold change (FC): 0.7
[6]
  fold change (FC): 0.4
[7]
  Activity: 46.4%
[8]
  GI50: 5.7 µM
Vitamin D3 receptor [9]
  Activity: > 100 µM
